Source: ChEMBL document CHEMBL1821603, “Bivalent bendamustine and melphalan derivatives as anticancer agents” (Eur J Med Chem, 2011)
Activity calls are given as the source filed them. The calls are words filed in the database; no cut-off is given here.

Columns and labels:
MCF7 [1] = assay: Cytotoxicity against human MCF7 cells at 10 uM after 72 hrs by crystal violet staining; assay type: functional, cell-based
Summary of the method: (§1)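 MCF-7 cells in DMEM high glucose with 5% FCS were seeded at 7500 cells/mL and grown 3 days at 37 °C, 5% CO2. Then exposed 72 h to compound added from a DMF or methanol stock. Biomass was read by crystal violet staining of glutardialdehyde-fixed cells, with 70% ethanol extraction and OD at 578 nm, against untreated control and pre-treatment OD. Three runs per substance.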

MCF7 [2] = assay: Cytotoxicity against human MCF7 cells at 1 uM after 72 hrs by crystal violet staining; assay type: functional, cell-based; summary of the method: as §1
MDA-MB-231 = assay: Antiproliferative activity against human MDA-MB-231 cells after 72 hrs by crystal violet staining; assay type: functional, cell-based
Summary of the method: (§2)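 MCF-7 or MDA-MB-231 cells (ATCC) in DMEM high glucose with 5% FCS, seeded at 7500 cells/mL and grown 3 days at 37 °C, 5% CO2. Compound was added from a DMF or methanol stock and incubated 72 h. Cells were glutardialdehyde-fixed and stained with crystal violet, and the dye was extracted with 70% ethanol for OD 578 nm. T/Ccorr = (T−C0)/(C−C0)×100, where C0 is the OD before treatment. Run 3 times.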

MCF7 [3] = assay: Cytotoxicity against human MCF7 cells at 5 uM after 72 hrs by crystal violet staining; assay type: functional, cell-based; summary of the method: as §1
[4] = Half life in PBS buffer at pH 7.4; assay type: physicochemical
MCF7 [5] = assay: Cytostatic effect against human MCF7 cells at 5 uM after 72 hrs by crystal violet staining relative to uncreate control; assay type: functional, cell-based; summary of the method: as §2
MCF7 [6] = assay: Cytostatic effect against human MCF7 cells at 10 uM after 72 hrs by crystal violet staining relative to uncreate control; assay type: functional; summary of the method: as §2

| SMILES | Activity (MCF7 [1]) | Activity (MCF7 [2]) | Activity (MDA-MB-231) | Activity (MCF7 [3]) | half-life [4] | Activity (MCF7 [5]) | T/C (MCF7 [6]) |
| --- | --- | --- | --- | --- | --- | --- | --- |
| Cn1c(CCCC(=O)O)nc2cc(N(CCCl)CCCl)ccc21 | inactive | inactive | Active | inactive |  |  |  |
| CC(C)(C)OC(=O)N[C@@H](Cc1ccc(N(CCCl)CCCl)cc1)C(=O)OCCN1C(=O)C=CC1=O |  |  | Active |  |  |  |  |
| Cn1c(CCCC(=O)OCCN2C(=O)C=CC2=O)nc2cc(N(CCCl)CCCl)ccc21 |  |  | Active |  | 10 h | Active |  |
| N[C@@H](Cc1ccc(N(CCCl)CCCl)cc1)C(=O)O [MELPHALAN] |  |  | Active |  |  |  | 20% |
